High-throughput results from PubChem.
ABHD4 inh = inhibitors of mouse ABHD4; Q8VD66; purified mABHD4, FP-Rh probe fluorescence polarization; inhibition, % at 8.92 µM; hit rate 0.54% among 370,000;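 active means inhibition exceeding the mean over every tested compound plus 3 SD, cut at about 30% in these data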;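 further: 0% = plate median of compound wells and 100% = S159A mutant with DMSO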
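Assay system: mouse ABHD4 enzyme, wild type / Also added: fluorescent activity-based probe FP-Rh / Doses: single nominal dose of 8.92 µM, 0.89% DMSO final / Timing: 45 min compound pre-incubation plus 60 min probe step, 25 °C / Signal: FP readout, ex 525 nm / em 598 nm / Control set: S159A mutant/DMSO as 100%, compound-well median as 0%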
TCR CD3 inh = blocks the human TCR-CD3 interaction. TAMRA-labeled TCR probe fluorescence, biochemical. inhibition, % at 9.4 µM. hit rate 0.37% among 360,000; in the data active means inhibition above about 19%;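 further: recombinant mutant TCR 2C K166C tagged with TAMRA read by polarization; 0% = receptor in buffer alone and 100% = receptor with positive control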
HTRA1 inh = HTRA1 (human) protease inhibition; Q92743; recombinant HTRA1, FP-rhodamine activity-based probe, fluorescence polarization; inhibition, % at 5.96 µM; hit rate 0.5% among 340,000; AID 504803; in the data active means inhibition above about 36%;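 further: 0% = enzyme with DMSO and 100% = wells lacking enzyme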
ARNT-TACC3 inh = ARNT/TACC3 interaction disruption | AID 623870 | Q9Y6A5 | inhibition, % at 9.99 µM | AlphaScreen His-ARNT PAS-B/GST-TACC3 binding, luminescence; TACC3 fragment carries E629A point mutation | hit rate 0.66% among 390,000;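 active means mean inhibition of replicates at least 50% and at least half of replicates each reaching 50%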;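 further: 0% = complete ARNT plus TACC3 wells and 100% = ARNT alone without TACC3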
SIAE inh = human SIAE inhibition, primary screen; Q9HAT2; SIAE FP-Rh probe binding, fluorescence polarization; inhibition, % at 9.66 µM; hit rate 0.69% among 370,000; AID 1053197;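 active means inhibition above a cutoff: mean of compounds within the control limits plus 3 SD of those, cut at about 17% in these data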;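 further: 0% = plate median of compound wells and 100% = probe without SIAE protein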
Target sequence (Q9HAT2 whole entry, looked up): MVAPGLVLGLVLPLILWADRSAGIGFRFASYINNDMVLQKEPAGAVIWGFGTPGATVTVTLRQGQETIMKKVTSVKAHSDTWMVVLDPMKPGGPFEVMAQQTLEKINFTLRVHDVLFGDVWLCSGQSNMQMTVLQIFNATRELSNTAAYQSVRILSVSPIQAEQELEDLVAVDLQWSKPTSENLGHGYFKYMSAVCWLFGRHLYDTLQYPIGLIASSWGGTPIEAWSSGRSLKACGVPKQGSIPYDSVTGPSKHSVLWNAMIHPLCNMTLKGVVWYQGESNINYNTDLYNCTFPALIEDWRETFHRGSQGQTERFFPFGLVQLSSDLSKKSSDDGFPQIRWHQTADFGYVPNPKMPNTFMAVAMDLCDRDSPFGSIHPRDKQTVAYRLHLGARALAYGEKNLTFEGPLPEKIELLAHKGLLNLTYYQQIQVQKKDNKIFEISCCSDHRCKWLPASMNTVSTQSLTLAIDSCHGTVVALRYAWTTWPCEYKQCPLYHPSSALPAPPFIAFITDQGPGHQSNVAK
SIAE confirm = confirmation of human SIAE inhibitors; shares compounds with SIAE inh; SIAE FP-Rh activity-based probe, fluorescence polarization; inhibition, % at 9.66 µM; hit rate 13% among 2,300; AID 1117263;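 active means mean inhibition of the replicates above the hit cutoff set in the primary screen, cut at about 17% in these data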;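 further: 0% = SIAE with DMSO and probe and 100% = probe without SIAE; inhibitors lower polarization as more probe stays unbound to SIAE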
* = called active by the depositor; / = no result shown. Only some compounds are listed: those with a hit (about 1.8% of all), similar ones and a draw of the others.

SMILES	ABHD4 inh	TCR CD3 inh	HTRA1 inh	ARNT-TACC3 inh	SIAE inh	SIAE confirm
CCCC(=O)Nc1ccc2c(c1)C(=O)N(C)C[C@H](OC)[C@@H](C)CN(C(=O)c1cnccn1)[C@H](C)CO2	/	/	/	35	/	/
COc1ccc(NC(=O)Nc2ccc3c(c2)C(=O)N([C@H](C)CO)C[C@@H](C)[C@H](CN(C)S(=O)(=O)c2c(C)noc2C)OCCCC[C@H](C)O3)cc1	/	/	/	-5	/	/
CCOc1ccc(Nc2nc(N)c([N+](=O)[O-])c(NCc3ccccc3)n2)cc1	2	6	14	16	20*	32*
O=C(N[C@H](Cc1ccccc1)C(=O)N1CCN(C(=O)N2CCOCC2)CC1)[C@H]1O[C@@H](n2ccc(=O)[nH]c2=O)[C@H](O)[C@@H]1O	3	4	/	/	-6	/
Cc1noc(C)c1NC(=O)Nc1ccc2c(c1)C(=O)N([C@@H](C)CO)C[C@@H](C)[C@@H](CN(C)C(=O)C1CCCCC1)OCCCC[C@H](C)O2	/	/	/	-10	/	/
COc1ccc2ccccc2c1/C=N/NC(=O)c1ccc(C)nc1	-9	0	-1	-5	-2	/
CN1C(=O)c2cc(NC(=O)Nc3ccccc3F)ccc2OC[C@@H]2O[C@@H](CC(=O)NCCc3ccncc3)CC[C@@H]21	/	/	/	14	/	/
CC(C)[C@H](CO)NC(=O)[C@H]1O[C@@H](n2ccc(=O)[nH]c2=O)[C@H](O)[C@@H]1O	-3	-3	/	/	70*	55*
COc1ccc(NC(=O)Nc2cc(F)ccc2C)cc1	-3	9	2	2	20*	-1
C[C@@H]1CN([C@H](C)CO)C(=O)Cc2cc(NC(=O)C3CC3)ccc2O[C@@H]1CN(C)Cc1ccc(Cl)c(Cl)c1	/	/	/	15	/	/
COc1ccc(C2=CC(=O)OC3(CCCCC3)O2)cc1	6	2	-6	-16	19*	-4
O=C(NCc1ccccn1)c1c(Cl)cccc1Cl	-4	1	8	-2	0	/
CNC(=O)c1c(NC(=O)CS(=O)(=O)c2ccccc2)sc(C)c1C	-9	1	-2	1	5	/
Cc1ccccc1/C=N/Nc1ncnc2nc[nH]c12	2	3	2	29	0	/
O=C(Nc1ccccc1F)N[C@@H]1CC[C@@H](CCNC(=O)C2CCC2)O[C@@H]1CO	/	/	/	-3	/	/
COc1ccc(NC(=O)c2cc3c(-c4ccc(OC)c(OC)c4)nn(C)c3s2)cc1OC	17	9	14	6	19*	13
Cc1c(C(=O)N2CCN(c3ccccn3)CC2)cccc1[N+](=O)[O-]	5	-8	-2	-8	18*	-5
CN(C)C(=O)C[C@@H]1CC[C@H](NC(=O)c2ccc(F)cc2)[C@H](CO)O1	/	/	/	-5	/	/
Brc1ccc2nc(-c3ccncc3)c(NC3CCCC3)n2c1	0	0	5	-9	19*	2
CN1[C@@H]2c3ccc(-c4ccncc4)c(=O)n3C[C@H]1[C@H](CO)[C@H]2C(=O)NC1CCCCC1	/	/	/	21	/	/
NC(=O)C1CCN(c2ncc(Br)s2)CC1	27	/	/	/	21*	4
Cc1cc(C)c2c(ccc3ccccc32)n1	4	-4	-4	-5	2	/
CC(=O)Nc1ccc(NC(=O)c2ccccc2C)cc1	-4	6	3	-9	18*	4
CC(=O)c1ccc2c(c1)C1C=CCC1C(C(=O)O)N2 (configuration not stated)	70*	49*	/	18	34*	8
COc1ccc(NC(=O)c2ccc(-c3ccc([N+](=O)[O-])cc3)o2)cc1OC	3	0	0	/	19*	6
SMILES	ABHD4 inh	TCR CD3 inh	HTRA1 inh	ARNT-TACC3 inh	SIAE inh	SIAE confirm
C/C(N)=C(/C#N)C(=O)COC(=O)CNS(=O)(=O)c1ccc2ccccc2c1	4	5	0	-11	5	/
C[C@@H]1CN([C@@H](C)CO)C(=O)c2cc(NC(=O)c3ccccc3)ccc2O[C@@H](C)CCCCO[C@H]1CN(C)Cc1ccc2c(c1)OCO2	/	/	/	-7	/	/
COc1ccc(N2CCC(CNC(=S)Nc3c(C)cc(C)cc3C)C2)cc1 (configuration not stated)	12	7	10	27	18*	6
O=C(Nc1ccc(S(=O)(=O)Nc2nccs2)cc1)C1CCCCC1	-4	5	-1	-10	20*	5
O=C(/C=N/O)Nc1ccc2sc3ccccc3c2c1	-8	0	-7	-44	61*	50*
COc1cccc(NC(=O)N(C)C[C@H]2Oc3cc(-c4ccccc4F)ccc3S(=O)(=O)N([C@H](C)CO)C[C@@H]2C)c1	/	/	/	1	/	/
CCN1CCN(S(=O)(=O)c2ccc(Cl)c(C(=O)Nc3ccccc3N3CCCC3)c2)CC1	-4	0	0	10	-15	/
COCCCNC(=O)/C(C#N)=C/c1ccc(F)cc1	-1	6	2	-20	33*	0
CC(=O)N1[C@H](Cc2ccccc2)C=C[C@]1(C)C(=O)NCCN1CCOCC1	-9	-5	-11	/	-2	/
CCC1=NN(C(=O)c2ccc(Br)cc2)C(O)(c2ccccc2)C1 (configuration not stated)	0	11	19	0	-1	/
CCC(C)NC(=O)CS(=O)Cc1nc(-c2cccc(C)c2)oc1C (configuration not stated)	-1	-6	0	-1	25*	1
Cn1c(SCC(=O)c2ccc(O)c(O)c2)nnc1-c1ccccc1	25	6	13	-19	8	/
Cc1ccc(-c2cnc(NCc3cc4c(cc3[N+](=O)[O-])OCO4)n2C)cc1C	14	-3	-2	13	1	/
CCc1nc2sc3c(c2c(=O)o1)CCCC3	5	-2	6	-1	20*	9
COc1ccc(/C=N/Nc2nc(-c3ccc(Cl)cc3)cc(C(F)(F)F)n2)cc1OC	-14	-2	-12	-1	20*	0
COc1cc(OC)c2c(-c3ccccc3)cc(=O)oc2c1C(CCN1CCOCC1)c1ccc(N(C)C)cc1 (configuration not stated)	12	-4	2	40	2	/
COc1ccc(NS(=O)(=O)c2cc(NC(=O)c3cccs3)ccc2N2CCCC2)cc1	-13	1	-26	-4	26*	-31
Cc1ccc(NCc2nnc(SCC(=O)O)n2-c2ccc(C)cc2)cc1	2	-3	4	4	3	/
Cc1noc(C)c1NC(=O)Nc1ccc2c(c1)C(=O)N([C@@H](C)CO)C[C@@H](C)[C@@H](CN(C)S(=O)(=O)c1cccs1)O2	/	/	/	3	/	/
O=C(Nc1ccc(N2CCCCC2)cc1)c1ccc([N+](=O)[O-])o1	11	-7	16	-5	19*	6
CN(C)c1ccc(C(CNC(=O)c2ccc(C#N)cc2)c2c[nH]c3ccccc23)cc1 (configuration not stated)	-1	-5	17	1	24*	7
